In ChEMBL document CHEMBL2150846, “Optimization of an ether series of mGlu5 positive allosteric modulators: molecular determinants of MPEP-site interaction crossover” (Bioorg Med Chem Lett, 2012):
One block for each molecule: values may come before it. Active and inactive are the calls of the source. No cut-off for these calls is given here.

Tests used:
[1] = target: T1, Metabotropic glutamate receptor 5 (Rattus norvegicus, UniProt P31424); test: Positive allosteric modulation of rat mGluR5 expressed in human HEK293 cells assessed as calcium mobilization; format: functional, cell-based
T1 sequence (P31424 whole entry): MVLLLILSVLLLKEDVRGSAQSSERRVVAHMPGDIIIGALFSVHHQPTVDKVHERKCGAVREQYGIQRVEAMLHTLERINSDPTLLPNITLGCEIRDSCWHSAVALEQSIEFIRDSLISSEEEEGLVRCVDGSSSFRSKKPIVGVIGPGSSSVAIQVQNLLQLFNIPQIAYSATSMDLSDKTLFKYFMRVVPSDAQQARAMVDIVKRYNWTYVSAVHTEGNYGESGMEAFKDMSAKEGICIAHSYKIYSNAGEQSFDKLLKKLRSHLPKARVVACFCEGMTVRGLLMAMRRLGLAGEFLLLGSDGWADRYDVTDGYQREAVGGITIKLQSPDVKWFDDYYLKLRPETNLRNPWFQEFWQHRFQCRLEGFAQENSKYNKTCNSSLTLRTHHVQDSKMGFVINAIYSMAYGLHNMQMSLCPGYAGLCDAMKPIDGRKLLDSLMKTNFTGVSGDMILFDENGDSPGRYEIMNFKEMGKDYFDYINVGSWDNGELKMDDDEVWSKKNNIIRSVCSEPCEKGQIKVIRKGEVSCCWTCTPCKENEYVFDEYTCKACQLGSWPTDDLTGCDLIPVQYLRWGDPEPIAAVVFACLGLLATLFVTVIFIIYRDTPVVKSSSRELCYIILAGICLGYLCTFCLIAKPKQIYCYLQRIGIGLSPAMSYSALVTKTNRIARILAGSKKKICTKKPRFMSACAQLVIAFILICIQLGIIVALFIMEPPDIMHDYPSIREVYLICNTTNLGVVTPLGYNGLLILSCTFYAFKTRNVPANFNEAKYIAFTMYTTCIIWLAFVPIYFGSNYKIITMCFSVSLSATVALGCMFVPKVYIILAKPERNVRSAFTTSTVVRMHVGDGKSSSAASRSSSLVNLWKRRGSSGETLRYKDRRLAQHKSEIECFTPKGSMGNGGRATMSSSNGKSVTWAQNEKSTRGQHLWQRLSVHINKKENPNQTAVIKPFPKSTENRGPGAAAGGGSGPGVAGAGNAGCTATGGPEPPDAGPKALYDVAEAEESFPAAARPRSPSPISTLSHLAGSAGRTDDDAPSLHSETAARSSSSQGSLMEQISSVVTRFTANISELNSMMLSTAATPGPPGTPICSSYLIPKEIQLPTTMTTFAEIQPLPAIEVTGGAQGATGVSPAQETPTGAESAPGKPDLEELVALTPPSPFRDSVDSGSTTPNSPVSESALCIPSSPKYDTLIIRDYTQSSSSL
Procedure, shortened: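 Calcium mobilization in HEK293 cells expressing rat mGlu5, used to obtain functional EC50. pEC50 is the mean of three independent determinations, with coefficient of variation <0.05.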

[2] = target: Metabotropic glutamate receptor 5 (Rattus norvegicus) (UniProt P31424); test: Displacement of [3H]methoxyPEPy from rat mGluR5 expressed in human HEK293 cells at 10 uM after 1 hr by scintillation counter; format: cell-based
Metabotropic glutamate receptor 5 (Rattus norvegicus), sequence (P31424 21-1203 limits assumed): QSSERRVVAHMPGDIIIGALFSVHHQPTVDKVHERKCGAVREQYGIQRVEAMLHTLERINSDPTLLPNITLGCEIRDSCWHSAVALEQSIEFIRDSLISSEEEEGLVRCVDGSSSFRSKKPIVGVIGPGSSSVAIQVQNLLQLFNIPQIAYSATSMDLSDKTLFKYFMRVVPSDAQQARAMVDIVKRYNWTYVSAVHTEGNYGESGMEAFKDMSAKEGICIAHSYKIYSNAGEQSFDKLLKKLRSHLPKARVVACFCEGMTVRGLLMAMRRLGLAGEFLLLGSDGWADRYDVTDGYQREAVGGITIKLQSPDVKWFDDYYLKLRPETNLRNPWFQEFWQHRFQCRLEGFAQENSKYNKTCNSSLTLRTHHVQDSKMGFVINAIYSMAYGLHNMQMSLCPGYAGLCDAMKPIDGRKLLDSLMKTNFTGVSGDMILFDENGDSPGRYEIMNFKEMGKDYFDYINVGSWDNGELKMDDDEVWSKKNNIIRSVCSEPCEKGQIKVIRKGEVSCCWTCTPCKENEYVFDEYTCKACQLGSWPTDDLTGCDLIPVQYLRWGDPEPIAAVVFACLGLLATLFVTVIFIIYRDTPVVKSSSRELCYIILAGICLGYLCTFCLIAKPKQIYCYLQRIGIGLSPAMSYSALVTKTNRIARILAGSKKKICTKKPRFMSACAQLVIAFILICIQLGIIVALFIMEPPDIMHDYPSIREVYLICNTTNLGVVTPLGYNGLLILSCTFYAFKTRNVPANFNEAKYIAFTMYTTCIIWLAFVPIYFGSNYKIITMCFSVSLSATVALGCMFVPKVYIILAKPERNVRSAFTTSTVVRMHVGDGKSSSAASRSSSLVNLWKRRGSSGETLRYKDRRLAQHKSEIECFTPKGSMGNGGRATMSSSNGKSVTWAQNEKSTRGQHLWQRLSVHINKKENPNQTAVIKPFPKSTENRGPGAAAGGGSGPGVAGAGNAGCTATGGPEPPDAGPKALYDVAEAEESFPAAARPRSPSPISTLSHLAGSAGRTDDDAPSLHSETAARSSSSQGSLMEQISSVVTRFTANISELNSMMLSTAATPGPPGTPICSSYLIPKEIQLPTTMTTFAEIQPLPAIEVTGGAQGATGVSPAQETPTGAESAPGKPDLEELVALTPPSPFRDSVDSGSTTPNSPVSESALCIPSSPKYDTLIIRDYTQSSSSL
Procedure, shortened: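 Single-concentration binding to the MPEP site, read as % displacement of [3H]methoxyPEPy at 10 μM test compound. Values are the average of two determinations.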

Brain [3] = test: Fraction unbound in rat brain; format: ADME, tissue-based
Brain [4] = test: Tmax in rat brain at 10 mg/kg, po; format: ADME, organism-based; parameters: dose 10 mg/kg, route oral; conditions: in vivo
Procedure, shortened: (§1)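 Rats were dosed orally at 10 mg/kg in 20% β-CD. Snapshot drug levels were taken in portal vein, plasma and brain at 0.5, 1.0, 3.0 and 6.0 h. AUC, brain/plasma ratio, Cmax, Tmax and Vss were derived from these levels.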

[5] = target: T2, Metabotropic glutamate receptor 5 (Homo sapiens, UniProt P41594); test: Positive allosteric modulation of human mGlu5 expressed in HEK293 cells relative to glutamate; format: cell-based
Target sequence in this assay (P41594 21-1212 limits assumed): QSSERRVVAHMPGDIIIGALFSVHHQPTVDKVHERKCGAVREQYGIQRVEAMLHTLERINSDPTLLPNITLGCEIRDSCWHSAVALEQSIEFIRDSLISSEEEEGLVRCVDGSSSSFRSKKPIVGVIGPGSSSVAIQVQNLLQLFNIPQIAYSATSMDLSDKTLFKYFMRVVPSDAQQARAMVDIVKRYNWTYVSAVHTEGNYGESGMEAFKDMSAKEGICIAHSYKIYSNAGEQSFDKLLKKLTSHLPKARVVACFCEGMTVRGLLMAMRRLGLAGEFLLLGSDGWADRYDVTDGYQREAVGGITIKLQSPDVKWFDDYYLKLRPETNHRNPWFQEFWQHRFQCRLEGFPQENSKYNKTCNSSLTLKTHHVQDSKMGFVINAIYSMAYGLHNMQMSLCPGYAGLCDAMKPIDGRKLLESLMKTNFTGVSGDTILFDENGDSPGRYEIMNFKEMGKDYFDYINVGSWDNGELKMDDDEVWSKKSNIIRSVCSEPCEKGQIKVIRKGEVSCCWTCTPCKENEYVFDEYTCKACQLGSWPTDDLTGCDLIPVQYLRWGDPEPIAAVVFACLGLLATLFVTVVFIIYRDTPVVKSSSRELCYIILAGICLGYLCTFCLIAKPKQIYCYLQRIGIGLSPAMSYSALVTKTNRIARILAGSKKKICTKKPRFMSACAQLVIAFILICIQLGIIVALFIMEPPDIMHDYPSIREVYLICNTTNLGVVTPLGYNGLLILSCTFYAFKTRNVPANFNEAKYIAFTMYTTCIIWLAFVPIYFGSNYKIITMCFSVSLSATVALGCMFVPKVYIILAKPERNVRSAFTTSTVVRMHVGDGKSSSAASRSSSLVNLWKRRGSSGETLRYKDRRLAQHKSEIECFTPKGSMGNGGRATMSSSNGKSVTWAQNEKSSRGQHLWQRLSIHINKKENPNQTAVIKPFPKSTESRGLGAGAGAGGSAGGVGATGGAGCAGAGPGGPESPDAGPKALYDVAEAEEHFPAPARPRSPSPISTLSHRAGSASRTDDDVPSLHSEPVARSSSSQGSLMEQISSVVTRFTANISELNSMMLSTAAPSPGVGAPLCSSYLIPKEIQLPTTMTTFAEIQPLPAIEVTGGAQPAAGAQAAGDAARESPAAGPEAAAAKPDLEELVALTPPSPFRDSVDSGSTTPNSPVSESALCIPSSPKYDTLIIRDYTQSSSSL

[6] = system: Metabotropic glutamate receptor 5 (Rattus norvegicus), P31424 [T780A]; test: Positive allosteric modulation of wild type rat mGlu5 receptor T780A mutant expressed in human HEK293 cells assessed as glutamate concentration response curve at 1 uM; format: cell-based
Metabotropic glutamate receptor 5 (Rattus norvegicus), P31424 [T780A], sequence (P31424 whole entry T780A): as the sequence (P31424 whole entry) above, with T780A counted along it

[7] = target: T1, Metabotropic glutamate receptor 5; test: Displacement of [3H]methoxyPEPy from rat mGluR5 expressed in human HEK293 cells after 1 hr by scintillation counter; format: cell-based
[8] = target: Metabotropic glutamate receptor 1 (Homo sapiens, UniProt Q13255); test: Positive allosteric modulation of mGluR1
[9] = target: Metabotropic glutamate receptor 2 (Homo sapiens, UniProt Q14416); test: Positive allosteric modulation of mGluR2
[10] = target: Metabotropic glutamate receptor 6 (Homo sapiens, UniProt O15303); test: Positive allosteric modulation of mGluR6
[11] = target: T2, Metabotropic glutamate receptor 5; test: Positive allosteric modulation of human mGluR5 expressed in HEK293 cells assessed as calcium mobilization; format: functional, cell-based
Target sequence in this assay (P41594 whole entry): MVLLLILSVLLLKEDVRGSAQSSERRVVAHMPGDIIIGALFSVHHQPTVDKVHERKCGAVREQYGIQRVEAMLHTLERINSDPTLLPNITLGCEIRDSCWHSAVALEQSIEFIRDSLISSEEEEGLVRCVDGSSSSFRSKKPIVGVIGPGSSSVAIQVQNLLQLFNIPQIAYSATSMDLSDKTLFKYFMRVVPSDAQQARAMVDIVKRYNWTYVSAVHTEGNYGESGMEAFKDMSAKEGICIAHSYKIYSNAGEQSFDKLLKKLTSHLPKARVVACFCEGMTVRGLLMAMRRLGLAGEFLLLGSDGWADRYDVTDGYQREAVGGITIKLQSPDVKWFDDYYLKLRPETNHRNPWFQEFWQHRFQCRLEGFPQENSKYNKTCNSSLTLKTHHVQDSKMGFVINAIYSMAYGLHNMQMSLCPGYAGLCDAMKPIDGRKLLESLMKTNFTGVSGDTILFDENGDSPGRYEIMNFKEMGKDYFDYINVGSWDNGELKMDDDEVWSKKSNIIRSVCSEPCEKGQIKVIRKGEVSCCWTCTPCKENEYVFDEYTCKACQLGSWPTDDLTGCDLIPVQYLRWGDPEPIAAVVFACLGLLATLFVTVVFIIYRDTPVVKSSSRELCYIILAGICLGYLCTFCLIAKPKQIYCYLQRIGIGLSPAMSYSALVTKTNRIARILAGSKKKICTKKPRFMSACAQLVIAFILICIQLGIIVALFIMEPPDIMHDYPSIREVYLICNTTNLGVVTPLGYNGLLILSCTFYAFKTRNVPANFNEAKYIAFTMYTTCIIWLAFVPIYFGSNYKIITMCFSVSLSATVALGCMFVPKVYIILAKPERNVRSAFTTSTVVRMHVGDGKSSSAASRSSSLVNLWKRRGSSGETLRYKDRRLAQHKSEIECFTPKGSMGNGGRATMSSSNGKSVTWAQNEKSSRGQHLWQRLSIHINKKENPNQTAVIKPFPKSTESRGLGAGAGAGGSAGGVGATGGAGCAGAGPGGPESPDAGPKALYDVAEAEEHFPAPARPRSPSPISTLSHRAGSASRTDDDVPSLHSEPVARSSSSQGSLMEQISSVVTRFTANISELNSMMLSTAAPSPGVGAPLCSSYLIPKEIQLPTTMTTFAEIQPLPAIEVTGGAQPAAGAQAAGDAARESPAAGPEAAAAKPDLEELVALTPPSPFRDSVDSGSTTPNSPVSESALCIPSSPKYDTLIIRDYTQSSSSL

[12] = Terminal half life in rat at 1 mg/kg, iv and 10 mg/kg, po; format: ADME, organism-based; conditions: in vivo, read-out: beta t1/2 (converted)
Procedure, shortened: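 Non-crossover rat PK study with 1 mg/kg IV dosing and 10 mg/kg PO dosing in 20% β-CD. Plasma clearance and terminal half-life were determined.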

[13] = Plasma protein binding in rat plasma
[14] = target: Metabotropic glutamate receptor 5 (Rattus norvegicus) (UniProt P31424); test: Positive allosteric modulation of wild type rat mGlu5 expressed in human HEK293 cells assessed as glutamate concentration response curve at 1 uM; format: cell-based
[15] = target: Metabotropic glutamate receptor 7 (Homo sapiens, UniProt Q14831); test: Positive allosteric modulation of mGluR7
[16] = AUC in rat brain at 10 mg/kg, po; format: ADME, organism-based; parameters: dose 10 mg/kg, route oral; procedure, shortened: as §1
[17] = target: Metabotropic glutamate receptor 8 (Homo sapiens, UniProt O00222); test: Positive allosteric modulation of mGluR8
[18] = target: Metabotropic glutamate receptor 3 (Homo sapiens, UniProt Q14832); test: Positive allosteric modulation of mGluR3
[19] = system: Metabotropic glutamate receptor 5 (Rattus norvegicus), P31424 [P654F]; test: Positive allosteric modulation of wild type rat mGlu5 receptor P654F mutant expressed in human HEK293 cells assessed as glutamate concentration response curve at 1 uM; format: cell-based
Metabotropic glutamate receptor 5 (Rattus norvegicus), P31424 [P654F], sequence (P31424 whole entry P654F): as the sequence (P31424 whole entry) above, with P654F counted along it

[20] = Drug uptake in rat brain after 90 mins; format: ADME, tissue-based; conditions: read-out: Drug uptake
Rattus norvegicus [21] = test: Volume of distribution at steady state in rat at 10 mg/kg, po; format: ADME, organism-based; parameters: dose 10 mg/kg, route oral; conditions: in vivo; procedure, shortened: as §1
[22] = Plasma protein binding in human plasma
Plasma = test: AUC in rat plasma at 10 mg/kg, po; format: ADME, organism-based; parameters: dose 10 mg/kg, route oral; conditions: in vivo; procedure, shortened: as §1
Rattus norvegicus [23] = test: Antipsychotic activity in rat assessed as reversal of amphetamine-induced hyperlocomotion at 100 mg/kg, po; format: functional, organism-based; parameters: dose 100 mg/kg
Procedure, shortened: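 Rats given amphetamine to induce hyperlocomotion received the test agent orally at 100 mg/kg in 20% β-CD vehicle. Reversal of locomotor activity was measured.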

[24] = Solubility of the compound in fasted state simulated intestinal fluid; format: physicochemical
[25] = target: Metabotropic glutamate receptor 5 (Rattus norvegicus) (UniProt P31424); test: Positive allosteric modulation of rat mGlu5 expressed in human HEK293 cells relative to glutamate; format: cell-based
[26] = target: Metabotropic glutamate receptor 4 (Homo sapiens, UniProt Q14833); test: Positive allosteric modulation of mGluR4
[27] = system: Metabotropic glutamate receptor 5 (Rattus norvegicus), P31424 [A809V]; test: Positive allosteric modulation of wild type rat mGlu5 receptor A809V mutant expressed in human HEK293 cells assessed as glutamate concentration response curve at 1 uM; format: cell-based
Metabotropic glutamate receptor 5 (Rattus norvegicus), P31424 [A809V], sequence (P31424 whole entry A809V): as the sequence (P31424 whole entry) above, with A809V counted along it

Brain [28] = test: Ratio of AUC in rat brain to AUC in rat plasma at 10 mg/kg, po; format: ADME, organism-based; parameters: dose 10 mg/kg, route oral; procedure, shortened: as §1
[29] = Cmax in rat brain at 10 mg/kg, po; format: ADME, organism-based; parameters: dose 10 mg/kg, route oral; procedure, shortened: as §1

SMILES: CC(C)CCOc1ccc(C(=O)NC2CCCCC2)cn1
- EC50 ([1]; read-out: EC50): 1140 nM

SMILES: CCCCOc1ccc(C(=O)N(C)c2ccc(F)cc2F)cc1
- EC50 ([1]; hek293): Not Active

SMILES: CCCCOc1ccc(C(=O)Nc2ncc(F)cc2F)cc1
- EC50 ([1]; read-out: EC50): > 10000 nM
- Activity [2]: 0%

SMILES: O=C(NC1COC1)c1ccc(OCc2cccc(F)c2)nc1
- EC50 ([1]; hek293): Not Active

SMILES: CCCC(C)Oc1ccc(C(=O)NC2CCCCC2)cn1 (stereo unspecified)
- EC50 ([1]; hek293): Not Active

SMILES: O=C(NC1CCOCC1)c1ccc(OCc2ccccc2)nc1
- EC50 ([1]; read-out: EC50): 3810 nM

SMILES: O=C(NC1CCCCC1)c1ccc(OCC2CC2)nc1
- EC50 ([1]; hek293): Not Active

SMILES: C[C@@H](NC(=O)c1ccc(OCc2cccc(F)c2)nc1)C(C)(C)C
- Fu (Brain [3]): 1%
- Tmax (Brain [4]): 0.5 h
- Emax [5]: 86%
- fold change (FC) [5]: 10
- Activity [6]: inactive
- Ki [7]: 153 nM
- EC50 [8]: > 10000 nM
- EC50 [9]: > 10000 nM
- EC50 [10]: > 10000 nM
- EC50 [11]: 70 nM
- half-life [12]: 5 h
- PPB [13]: ≥ 0.99
- fold change (FC) [14]: 5
- EC50 [15]: > 10000 nM
- AUC [16]: 1.2 µM·h
- EC50 [17]: > 10000 nM
- EC50 [18]: > 10000 nM
- Activity [19]: inactive
- concentration at 1.5 h [20]: 7.4 µM
- Vdss (Rattus norvegicus [21]): 2.3 L/kg
- PPB [22]: ≥ 0.99
- AUC (Plasma): 23 µM·h
- Activity (Rattus norvegicus [23]): Active
- solubility [24]: < 20 µg/mL
- Emax [25]: 83%
- fold change (FC) [25]: 8.2
- EC50 [26]: > 10000 nM
- Activity [27]: inactive
- Ratio AUC (Brain [28]): 0.05
- Cmax [29]: 0.435 µM

SMILES: CCCCOc1ccc(C(=O)NC2CCC2)cc1
- EC50 ([1]; read-out: EC50): 5170 nM
- Activity [2]: 6.5%

SMILES: CCCOc1ccc(C(=O)NC2CCCCC2)cn1
- EC50 ([1]; hek293): Not Active

SMILES: CCCCOc1ccc(C(=O)Nc2ccc(F)cc2F)cc1
- Ki [7]: > 100000 nM
- EC50 ([1]; hek293, read-out: EC50): 33 nM

SMILES: O=C(NC1CCOCC1)c1ccc(OCc2cccc(F)c2)nc1
- EC50 ([1]; read-out: pEC50 (converted)): 1620 nM

SMILES: CCCCOc1ccc(C(=O)NC2CCCCC2)cn1
- EC50 ([1]; read-out: EC50): 2490 nM
- Activity [2]: 27%

SMILES: C[C@@H](NC(=O)c1ccc(OCc2cccc(F)c2)cc1)C(C)(C)C
- Emax [5]: 70%
- EC50 [11]: 180 nM

SMILES: CCCCOc1ccc(C(=O)Nc2ccc(F)cn2)cn1
- EC50 ([1]; read-out: EC50): 1900 nM
- Activity [2]: 9.5%

The remaining molecules from weak to strong by EC50 ([1]; read-out: EC50), led by results:

- EC50 ([1]; read-out: EC50): 1080 nM
SMILES: CCC(C)COc1ccc(C(=O)NC2CCCCC2)cn1 (racemic)

- EC50 ([1]; read-out: EC50): 725 nM
- Activity [2]: 5%
SMILES: CCCCOc1ccc(C(=O)Nc2ccc(F)cc2F)cn1

- EC50 ([1]; read-out: EC50): 607 nM
- Activity [2]: 12%
SMILES: CCCCOc1ccc(C(=O)NC2CCCCC2)cc1

- EC50 ([1]; read-out: EC50): 449 nM
SMILES: CCCCCOc1ccc(C(=O)NC2CCCCC2)cn1

- EC50 ([1]; read-out: EC50): 446 nM
- Activity [2]: 0%
SMILES: O=C(NC1CCCCC1)c1ccc(OCC2CCCC2)nc1

- EC50 ([1]; read-out: EC50): 300 nM
SMILES: O=C(NC1CCC1)c1ccc(OCc2cccc(F)c2)nc1

- EC50 ([1]; read-out: EC50): 297 nM
SMILES: O=C(NC1CCC1)c1ccc(OCc2ccccc2)nc1

- EC50 ([1]; read-out: EC50): 251 nM
SMILES: O=C(NC1CCCCC1)c1ccc(OCc2ccc(F)cc2)nc1

- EC50 ([1]; read-out: EC50): 167 nM
SMILES: C[C@H](NC(=O)c1ccc(OCc2cccc(F)c2)nc1)C1CCCCC1

- EC50 ([1]; read-out: EC50): 136 nM
SMILES: CC(C)(C)NC(=O)c1ccc(OCc2cccc(F)c2)nc1

- EC50 ([1]; read-out: EC50): 83 nM
- EC50 ([1]; read-out: pEC50 (converted)): 85.1 nM
SMILES: O=C(N[C@@H](C1CC1)C(F)(F)F)c1ccc(OCc2cccc(F)c2)nc1

- EC50 ([1]; read-out: EC50): 34 nM
- Activity [2]: 21%
SMILES: O=C(NC1CCCCC1)c1ccc(OCc2ccccc2)nc1

- EC50 ([1]; read-out: EC50): 29 nM
SMILES: O=C(NC1CCCCC1)c1ccc(OCc2cccc(F)c2)nc1

- Ki [7]: 195 nM
- EC50 ([1]; read-out: EC50): 16 nM
SMILES: O=C(NC1CCC1)c1ccc(C#Cc2cccc(F)c2)nc1

- EC50 ([1]; read-out: EC50): 15 nM
SMILES: C[C@@H](NC(=O)c1ccc(OCc2cccc(F)c2)nc1)C1CCCCC1
